Two compounds from ChEMBL document CHEMBL1129492, “Structure-activity relationships among 2-substituted 5,6-dichloro-, 4,6-dichloro-, and 4,5-dichloro-1-[(2-hydroxyethoxy) methyl]- and -1-[(1,3-dihydroxy-2-propoxy) methyl]benzimidazoles” (J Med Chem, 1996) can be followed below.

The test system of one assay is Human betaherpesvirus 5. Description: Antiviral activity of compound against HCMvirus in yield reduction experiments. In kind it is functional. Put shortly: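 HCMV Towne strain (plaque-purified isolate P_O) grown on HFF cells in 96-well dishes, infected at moi 0.5-1 PFU/cell. After adsorption, compound added in 1:3 serial dilutions from 100 to 0.14 µM, in duplicate. 7 days at 37 °C, then one freeze-thaw. Progeny titred by plaque count on fresh HFF monolayers.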

A further assay concerns KB. In words: Inhibitory activity of compound against KB cell growth [>-indicates IC50/IC90 was not reached at the noted (highest) concentration tested]. In kind it is functional, cell-based. Particulars: Homo sapiens. The essentials:
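KB cells plated at 3000-5000 cells/well and held overnight at 37 °C. Compound added in quadruplicate at six to eight concentrations, then 48 h at 37 °C in CO₂ (about two population doublings). Cells fixed with 95% ethanol, stained with 0.1% crystal violet, dye eluted with acidified ethanol and read at 570 nm. IC50 from regression.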

The IC90 is the concentration needed for an effect of 90%. A high value points to weaker potency. By IC50 is commonly meant the concentration at which inhibition is half-maximal. A low value points to higher potency. In turn, `OC[C@H]1O[C@H](n2c(Br)nc3cc(Cl)c(Cl)cc32)[C@@H](O)[C@H]1O` yielded an IC90 in the assay on Human betaherpesvirus 5 of 200 nM. Also, the IC50 with KB was above 100000 nM.

In the assay with Human betaherpesvirus 5, `OC[C@H]1O[C@@H](n2c(Cl)nc3cc(Cl)c(Cl)cc32)[C@H](O)[C@@H]1O` yielded an IC90 of 1400 nM.
